# In ChEMBL document CHEMBL4732025, “Assessment of the rules related to gaining activity against Gram-negative bacteria” (RSC Med Chem, 2021):
# Legend:
# [1] = Inhibition of IspE in Plasmodium falciparum incubated for 30 mins by microplate reader assay
# Summary of the method: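 P. falciparum IspE with C-terminal His6, expressed in E. coli XL1 and purified by Ni2+ chelating chromatography and then G-25 gel filtration. Coupled PK/LDH assay with 1.0 mM CDP-ME in 100 mM Tris-HCl pH 7.6 plus MgCl2, KCl, DTT, NADH, PEP, ATP, PK and LDH. Compound added from DMSO. Read photometrically at room temperature for 30 min.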
# [2] = target: T1, 4-diphosphocytidyl-2-C-methyl-D-erythritol kinase (Escherichia coli (strain K12), UniProt P62615); experiment: Inhibition of IspE expressed in Escherichia coli incubated for 30 mins by microplate reader assay
# T1 sequence (P62615 whole entry): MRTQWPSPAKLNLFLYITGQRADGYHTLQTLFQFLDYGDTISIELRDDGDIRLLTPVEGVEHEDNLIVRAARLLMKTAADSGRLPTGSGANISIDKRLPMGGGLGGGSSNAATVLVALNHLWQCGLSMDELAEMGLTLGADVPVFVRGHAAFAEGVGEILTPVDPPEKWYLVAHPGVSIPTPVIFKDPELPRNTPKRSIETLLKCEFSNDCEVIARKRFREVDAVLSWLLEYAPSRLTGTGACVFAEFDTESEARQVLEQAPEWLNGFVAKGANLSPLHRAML
# Escherichia coli [3] = experiment: Antimicrobial activity against Escherichia coli K-12 mutant assessed as growth inhibition at 100 uM in presence of polymyxin B nonapeptide relative to control; type: functional
# [4] = Inhibition of PK/LDH (unknown origin)
# Summary of the method: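 Counter-screen of the auxiliary enzymes: 1 mM ADP, 2 mM PEP, 1 mM NADH, PK and LDH (0.05 U/mL each), 10 mM MgCl2, 200 mM KCl, 10 mM DTT in 100 mM Tris-HCl pH 7.6. Compound added from DMSO. NADH decrease monitored photometrically at room temperature for 30 min.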
# Escherichia coli [5] = experiment: Antimicrobial activity against Escherichia coli harboring delta tolC mutant assessed as growth inhibition at 50 uM relative to control; type: functional
# Summary of the method: (§1)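 E. coli K12 wild-type and its ΔtolC and ΔacrB efflux mutants were used. Percentage growth inhibition was taken at 100 μM, or at 25 or 50 μM where compound solubility limited the top concentration, when no MIC could be determined.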
# Plasmodium falciparum = experiment: Antiplasmodial activity against Plasmodium falciparum NF54 infected in human erythrocyte assessed as reduction in [3H]hypoxanthine incorporation incubated for 24 hrs by beta liquid scintillation counter analysis; type: functional
# Summary of the method: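 Compounds (DMSO stocks) were titrated in duplicate over a 64-fold range at 1.25% haematocrit and 0.3% parasitaemia for 48 h. [3H]hypoxanthine (0.25 μCi/well) was then added for 24 h and incorporation counted by scintillation. Results are % of untreated control, with IC50 by linear interpolation.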
# Escherichia coli [6] = experiment: Antimicrobial activity against Escherichia coli harboring delta tolC mutant assessed as growth inhibition at 25 uM relative to control; type: functional; summary of the method: as §1
# Escherichia coli [7] = experiment: Antimicrobial activity against Escherichia coli harboring deltaACRB mutant assessed as growth inhibition at 25 uM relative to control; type: functional; summary of the method: as §1
# Escherichia coli [8] = experiment: Antimicrobial activity against Escherichia coli D22 assessed as growth inhibition at 25 uM relative to control; type: functional
# Summary of the method: (§2)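 Broth growth assay with E. coli BL21(DE3)omp8 (porin-[…]), E. coli D22 or S. aureus Newman. Percent growth inhibition was measured at 100 μM, or at a lower concentration where compound solubility limited it, whenever no MIC could be determined.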
# Escherichia coli [9] = experiment: Antimicrobial activity against Escherichia coli BL21 (DE3) assessed as growth inhibition at 25 uM relative to control; type: functional; summary of the method: as §2
# Staphylococcus aureus [10] = experiment: Antimicrobial activity against Staphylococcus aureus subsp. aureus str. Newman assessed as growth inhibition at 25 uM relative to control; type: functional; summary of the method: as §2
# HepG2 [11] = experiment: Cytotoxicity against human HepG2 cells at 25 uM after 72 hrs by MTT assay; type: functional
# Escherichia coli [12] = experiment: Antimicrobial activity against Escherichia coli harboring delta tolC mutant assessed as growth inhibition at 100 uM relative to control; type: functional; summary of the method: as §1
# Escherichia coli [13] = experiment: Antimicrobial activity against Escherichia coli K-12 mutant assessed as growth inhibition at 100 uM relative to control; type: functional; summary of the method: as §1
# Escherichia coli [14] = experiment: Antimicrobial activity against Escherichia coli harboring deltaACRB mutant assessed as growth inhibition at 100 uM relative to control; type: functional; summary of the method: as §1
# Escherichia coli [15] = experiment: Antimicrobial activity against Escherichia coli D22 assessed as growth inhibition at 100 uM relative to control; type: functional; summary of the method: as §2
# Escherichia coli [16] = experiment: Antimicrobial activity against Escherichia coli BL21 (DE3) assessed as growth inhibition at 100 uM relative to control; type: functional; summary of the method: as §2
# Staphylococcus aureus [17] = experiment: Antimicrobial activity against Staphylococcus aureus subsp. aureus str. Newman assessed as growth inhibition at 100 uM relative to control; type: functional; summary of the method: as §2
# HepG2 [18] = experiment: Cytotoxicity against human HepG2 cells at 100 uM after 72 hrs by MTT assay; type: functional
# Escherichia coli [19] = experiment: Antimicrobial activity against Escherichia coli harboring deltaACRB mutant assessed as growth inhibition at 50 uM relative to control; type: functional; summary of the method: as §1
# Escherichia coli [20] = experiment: Antimicrobial activity against Escherichia coli D22 assessed as growth inhibition at 50 uM relative to control; type: functional; summary of the method: as §2
# Escherichia coli [21] = experiment: Antimicrobial activity against Escherichia coli BL21 (DE3) assessed as growth inhibition at 50 uM relative to control; type: functional; summary of the method: as §2
# Staphylococcus aureus [22] = experiment: Antimicrobial activity against Staphylococcus aureus subsp. aureus str. Newman assessed as growth inhibition at 50 uM relative to control; type: functional; summary of the method: as §2
# HepG2 [23] = experiment: Cytotoxicity against human HepG2 cells at 50 uM after 72 hrs by MTT assay; type: functional
# [24] = Octanol/water partition co-efficient, log P of compound; type: physicochemical
# Summary of the method: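 Log P(o/w) calculated in silico, not measured.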
compound,measurement,setting,value
Nc1nc(=O)n(C2CCCS2)cc1C#CCNS(=O)(=O)C1CC1 (stereo unspecified),IC50,[1],> 500 µM
same,IC50,[2],1 µM
same,inhibition at 100 µM,Escherichia coli [3],6%
same,IC50,[4],> 500 µM
Cc1cc(-c2csc(NC(=O)[C@@H](NC(=O)OC(C)(C)C)N[C@@H](Cc3ccc(O)cc3)C(=O)O)n2)c(C)n1C,inhibition at 50 µM,Escherichia coli [5],13%
Cc1cc(-c2csc(NC(=O)[C@@H](NC(=O)OC(C)(C)C)N[C@H](C(=O)O)C(C)C)n2)c(C)n1C,inhibition at 50 µM,Escherichia coli [5],14%
CCCn1c(C)cc(-c2csc(NC(=O)c3ccco3)n2)c1C,IC50,Plasmodium falciparum,5 µM
same,IC50,[1],57 µM
same,IC50,[2],91 µM
same,inhibition at 25 µM,Escherichia coli [6],30%
same,inhibition at 25 µM,Escherichia coli [7],5%
same,inhibition at 25 µM,Escherichia coli [8],9%
same,inhibition at 25 µM,Escherichia coli [9],3%
same,inhibition at 25 µM,Staphylococcus aureus [10],6%
same,inhibition at 25 µM,HepG2 [11],19%
same,IC50,[4],65 µM
N[C@@H](NCC(=O)O)C(=O)Nc1csc(-c2ccccc2)n1,inhibition at 100 µM,Escherichia coli [12],10%
same,inhibition at 100 µM,Escherichia coli [13],22%
same,inhibition at 100 µM,Escherichia coli [14],6%
same,inhibition at 100 µM,Escherichia coli [15],15%
same,inhibition at 100 µM,Escherichia coli [16],19%
same,inhibition at 100 µM,Staphylococcus aureus [17],5%
same,inhibition at 100 µM,HepG2 [18],17%
CCCn1c(C)cc(-c2csc(NC(=O)c3cccs3)n2)c1C,IC50,Plasmodium falciparum,6 µM
same,IC50,[1],35 µM
same,IC50,[2],68 µM
same,inhibition at 50 µM,Escherichia coli [5],33%
same,inhibition at 50 µM,Escherichia coli [19],7%
same,inhibition at 50 µM,Escherichia coli [20],4%
same,inhibition at 50 µM,Escherichia coli [21],19%
same,inhibition at 50 µM,Staphylococcus aureus [22],7%
same,inhibition at 50 µM,HepG2 [23],-3%
same,IC50,[4],56 µM
Cc1cc(-c2csc(NC(=O)[C@@H](N)N[C@@H](Cc3ccc(O)cc3)C(=O)O)n2)c(C)n1C,inhibition at 100 µM,Escherichia coli [12],38%
CC(C)C[C@H](N[C@H](NC(=O)OC(C)(C)C)C(=O)Nc1csc(-c2ccccc2)n1)C(=O)O,inhibition at 100 µM,Escherichia coli [12],3%
CC(C)(C)OC(=O)N[C@@H](NCC(=O)O)C(=O)Nc1csc(-c2ccccc2)n1,inhibition at 100 µM,Escherichia coli [12],34%
Cc1cc(-c2csc(NC(=O)[C@@H](N)NCC(=O)O)n2)c(C)n1C,inhibition at 100 µM,Escherichia coli [12],57%
same,inhibition at 100 µM,Escherichia coli [13],13%
same,inhibition at 100 µM,Escherichia coli [14],8%
same,inhibition at 100 µM,Escherichia coli [15],3%
same,inhibition at 100 µM,Escherichia coli [16],18%
same,inhibition at 100 µM,Staphylococcus aureus [17],6%
same,inhibition at 50 µM,HepG2 [23],19%
same,logP,[24],0.9
CCn1c(C)cc(-c2csc(NC(=O)[C@H](NCC(=O)O)NC(=O)OC(C)(C)C)n2)c1C,inhibition at 50 µM,Escherichia coli [5],41%
Cc1cc(-c2csc(NC(=O)[C@@H](N)N[C@H](C(=O)O)C(C)C)n2)c(C)n1C,inhibition at 100 µM,Escherichia coli [12],42%
CC(C)C[C@H](N[C@H](N)C(=O)Nc1csc(-c2ccccc2)n1)C(=O)O,inhibition at 100 µM,Escherichia coli [12],32%
same,inhibition at 100 µM,Escherichia coli [13],18%
same,inhibition at 100 µM,Escherichia coli [14],11%
same,inhibition at 100 µM,Escherichia coli [15],18%
same,inhibition at 100 µM,Escherichia coli [16],30%
same,inhibition at 100 µM,Staphylococcus aureus [17],11%
Cc1cc(-c2csc(NC(=O)[C@@H](N)N[C@@H](CC(C)C)C(=O)O)n2)c(C)n1C,inhibition at 100 µM,Escherichia coli [12],58%
same,inhibition at 100 µM,Staphylococcus aureus [17],52%
Cc1cc(-c2csc(NC(=O)[C@H](NCC(=O)O)NC(=O)OC(C)(C)C)n2)c(C)n1C,inhibition at 100 µM,Escherichia coli [12],46%
CC(C)[C@H](N[C@H](N)C(=O)Nc1csc(-c2ccccc2)n1)C(=O)O,inhibition at 100 µM,Escherichia coli [12],17%
same,inhibition at 100 µM,Escherichia coli [13],13%
same,inhibition at 100 µM,Escherichia coli [14],2%
same,inhibition at 100 µM,Escherichia coli [15],14%
same,inhibition at 100 µM,Escherichia coli [16],16%
same,inhibition at 100 µM,Staphylococcus aureus [17],5%
Cc1cc(-c2csc(NC(=O)[C@@H](NC(=O)OC(C)(C)C)N[C@@H](CC(C)C)C(=O)O)n2)c(C)n1C,inhibition at 50 µM,Escherichia coli [5],8%
CC(C)[C@H](N[C@H](NC(=O)OC(C)(C)C)C(=O)Nc1csc(-c2ccccc2)n1)C(=O)O,inhibition at 100 µM,Escherichia coli [12],21%
CCn1c(C)cc(-c2csc(NC(=O)[C@@H](N)NCC(=O)O)n2)c1C,inhibition at 100 µM,Escherichia coli [12],55%
same,inhibition at 100 µM,Escherichia coli [13],13%
same,inhibition at 100 µM,Escherichia coli [14],65%
same,inhibition at 100 µM,Escherichia coli [15],20%
same,inhibition at 100 µM,Escherichia coli [16],16%
same,inhibition at 50 µM,Staphylococcus aureus [22],14%
same,inhibition at 100 µM,HepG2 [18],23%
same,logP,[24],1.4
